What is called half-life is the time needed for the level to fall by half in the phase considered. A word on the Tmax: it is the time from dosing to the highest level. The AUC is the area under the concentration-time curve, a measure of exposure. What is called bioavailability is dose-corrected exposure relative to a reference, in per cent.

The source of these data is ChEMBL document CHEMBL1149150, “Novel 3-oxa lipoxin A4 analogues with enhanced chemical and metabolic stability have anti-inflammatory activity in vivo” (J Med Chem, 2004).

The subject of data set [1] is Rattus norvegicus. In words: Compound clearance in rats was measured after intravenous administration at 3 mg/kg. Details: dose 3 mg/kg, route intravenous. The settings on record: in vivo. The class given is ADME, organism-based. The method, boiled down: (§1)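 Rats, n = 3 per route, dosed by iv injection at 3 mg/kg or oral gavage at 5 mg/kg. Plasma analysed by LC/MS–MS with LXA₄ as internal standard on a C18 column (10–80% gradient over 2 min). For methyl ester dosing, the plasma acid formed by hydrolysis was the analyte quantified. Outputs: T1/2, clearance, AUCall, Cmax, Tmax, F.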

Data set [2] can be described thus: Half life period of compound was determined at a dose of 3 mg/kg by intravenous administration. The class given is ADME, organism-based. Details: dose 3 mg/kg, route intravenous. The settings on record: rat, in vivo. In outline:
as §1

The nature of data set [3]: Tmax was measured in rats after peroral administration at 5 mg/kg. The class given is ADME, organism-based. Details: dose 5 mg/kg, route oral. To be noted: rat, in vivo, po. The method, boiled down: as §1
The nature of data set [4]: Area under curve after intravenous administration at 3 mg/kg. In kind it is ADME, organism-based. Details: dose 3 mg/kg, route intravenous. The settings on record: rat, in vivo. In outline:
as §1

Data set [5] in a line: Half life period of compound was determined after peroral administration. In kind it is ADME, organism-based. The settings on record: rat, in vivo, po. The method, boiled down:
as §1

The nature of data set [6]: Oral bioavailability in rat. The class given is ADME, organism-based. The settings on record: in vivo. The method, boiled down:
as §1

For data set [7], the system named is Mus musculus. In words: (§2) Inhibition of the edema formation by compound was determined in mice. In kind it is functional, organism-based. The method, boiled down:
(§3)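 Mice given ionophore on the ear with topical coapplication of compound at 100, 300 and 600 µg/cm², vehicle and ionophore controls alongside. Euthanized at 24 h. Ear weight taken as edema. Peroxidase (granulocytes) and elastase (neutrophils) activities measured in ear homogenates. N = 8–10 mice per group, mean ± SEM.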

The nature of data set [8]: Bioavailability value of compound in rats was determined after peroral administration. To be noted: rat, in vivo, po. The class given is ADME, organism-based. The method, boiled down:
as §1

A short description of data set [9]: Half life period of compound was determined after peroral administration at 2 mg/kg. In kind it is ADME, organism-based, Canis lupus familiaris. The arrangement: dose 2 mg/kg, route oral. To be noted: dog, in vivo, po. In outline:
(§4)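 Dogs dosed iv at 2 mg/kg or orally at 2 mg/kg. Plasma parameters derived were half-life, Cmax, Tmax and oral bioavailability (F).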

The nature of data set [10]: Bioavailability of compound in dog was determined after peroral administration. The class given is ADME, organism-based, Canis lupus familiaris. The settings on record: in vivo, po. In outline: as §4
Data set [11] can be described thus: F value of compound in rats was determined after peroral administration. The class given is ADME, organism-based. To be noted: rat, in vivo, po. The method, boiled down: as §1
Data set [12] is described as follows: Half life period of compound was determined after intravenous administration at 2 mg/kg. The class given is ADME, organism-based, Canis lupus familiaris. The arrangement: dose 2 mg/kg, route intravenous. The settings on record: dog, in vivo. The method, boiled down:
as §4

Data set [13] relates to Mus sp. The data set is described as §2. The class given is functional, organism-based. The method, boiled down:
as §3

Take `O=C(O)COC[C@H](O)[C@H](O)/C=C/C=C/C=C/C=C/[C@H](O)COc1ccc(F)cc1`: in data set [1], the Cl amounted to 50 mL/min/kg. In addition, the half-life in data set [2] is 1.3 h; in [5] it was 1.1 h. In addition, the Tmax in data set [3] turned out to be 0.5 h. Further, in data set [4], the AUC was 1000 ng·h/mL. The compound further came in with a bioavailability in data set [6] of 4%. The same compound came in with an IC50 in data set [7] of less than 300 ug cm**-2.

Consider `O=C(O)CCC[C@H](O)[C@H](O)/C=C/C=C/C#C/C=C/[C@@H](O)COc1ccc(F)cc1`, for which the Cl in [1] was determined as 58 mL/min/kg. Moreover, the half-life is 0.1 h in data set [2] and 1.8 h in data set [5]. The Tmax in data set [3] was found to be 0.5 h. The area under the curve (AUC) in [4] is 900 ng·h/mL. In data set [6], this compound displayed a bioavailability of 28%.

Turning to `O=C(O)CCCC(O)C(O)/C=C/C=C/C=C/C=C/[C@H](O)COc1ccc(F)cc1` (single isomer, unassigned), the bioavailability in data set [8] came to 13%. Moreover, the Cl in data set [1] is 28 mL/min/kg. Moreover, the figures for the half-life in data set [2] and in data set [5] were 0.2 h and 1.1 h, respectively. In addition, the Tmax in [3] came to 1 h. This compound yielded an AUC in data set [4] of 1800 ng·h/mL.

The compound `COC(=O)CCCC(O)C(O)/C=C/C=C/C=C/C=C/[C@H](O)COc1ccc(F)cc1` (single isomer, unassigned) showed a Cl in [1] of 51 mL/min/kg. Further, the half-life was 0.3 h in data set [2] and 0.5 h in [5]. The Tmax in data set [3] was 0.5 h. For the same compound, the AUC in data set [4] amounted to 1000 ng·h/mL. Also, in [6], the bioavailability was found to be 12%.

Consider `O=C(O)COC[C@H](O)[C@H](O)/C=C/C=C/C#C/C=C/[C@H](O)COc1ccc(F)cc1`, for which the half-life in data set [9] was 3.2 h; in data set [2], 2.3 h; in [12] it was 2.7 h; in data set [5], 2.2 h. The same compound showed a Cl in [1] of 7 mL/min/kg. In addition, the values for the bioavailability in data set [10] and in data set [11] were 40% and 14%, respectively. Further, the Tmax in [3] worked out at 1.3 h. The AUC in [4] is 7000 ng·h/mL. In addition, the ED50 in [13] is less than 300 µg/cm².
